From article PMC8923172 (Antimicrobial Agents and Chemotherapy, 2022)
Marks after values point to notes of the source that are not given here. Residues, ends and D or L forms follow the SMILES beside them.

What was measured:
LPS-induced ALI = conditions: single subcutaneous injection 25 mg/kg; cited from earlier work
[1] = Single-dose i.v. pharmacokinetics in a vervet; format: in vivo, vervet/African green monkey (Chlorocebus aethiops sabaeus); conditions: 3 mg/kg single i.v. bolus, n=1
Summary of the method: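 Adult male vervet given a single 3 mg/kg i.v. bolus of test compound. Blood was sampled at 0.5, 1, 4, 8, 24, 48, 72, 96, 120 and 192 h. Clarified plasma was diluted 1:10 into 5% formic acid-5% acetonitrile and quantified by UPLC with photodiode array detection. Noncompartmental analysis used nominal times; λz was fitted over up to the last four log-linear points.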

[2] = Serum biochemistry of cynomolgus monkeys at the end of treatment; format: in vivo; conditions: median (IQR)
Summary of the method: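 GLP 10-day study in male and female cynomolgus monkeys (n = 3-5/sex/group) dosed once daily with 0 (placebo), 5, 10 or 15 mg/kg test compound by i.v. infusion over 60 ± 5 min. Hematology, serum chemistry and coagulation were taken at end of treatment and reported as median (IQR). Dose groups were compared by Kruskal-Wallis with Dunn's multiple comparison test.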

CC[C@H](C)[C@@H]1NC(=O)[C@@H]2CSSC[C@H](NC(=O)[C@H](CCCNC(=N)N)NC(=O)[C@@H]3CSSC[C@H](NC1=O)C(=O)N[C@@H]([C@@H](C)O)C(=O)N[C@@H](CCCNC(=N)N)C(=O)NCC(=O)N[C@@H](Cc1ccccc1)C(=O)N3)C(=O)N[C@@H](CC(C)C)C(=O)N[C@H]1CSSC[C@H](NC(=O)[C@H](C(C)C)NC(=O)CNC(=O)[C@H](CCCNC(=N)N)NC(=O)[C@H](CCCNC(=N)N)NC1=O)C(=O)N[C@@H](CCCNC(=N)N)C(=O)N2 [RTD-1, Rhesus theta (θ) defensin-1] (HELM PEPTIDE1{G.F.C.R.C.L.C.R.R.G.V.C.R.C.I.C.T.R}$PEPTIDE1,PEPTIDE1,3:R3-16:R3|PEPTIDE1,PEPTIDE1,5:R3-14:R3|PEPTIDE1,PEPTIDE1,7:R3-12:R3|PEPTIDE1,PEPTIDE1,1:R1-18:R2$$$V2.0)
mean AUC0-∞ (LPS-induced ALI): ~9,001 ng · h/mL | mortality (found dead day 15, determined unrelated to treatment) (5 mg/kg/day): 1 out of 16 | LOAEL (i.v.): 20 mg/kg | NOAEL (i.v. once daily x7 days): 10 mg/kg/day | acute, treatment-related mortality (single i.v. 20 mg/kg, day 1): 5 out of 12 | AUCτ [1]: 21,949 ng · h/mL | CL [1]: 0.136 L/h/kg | MRT [1]: 4.71 h | Vss [1]: 0.639 L/kg | λz [1]: 0.204 h⁻¹ | A/G ([2]; female, 5 mg/kg/day): 1.7 (0.2) | ALP ([2]; female, 5 mg/kg/day): 576.0 (132.0) U/L | ALT ([2]; female, 5 mg/kg/day): 112.0 (50.0) U/L | AST ([2]; female, 5 mg/kg/day): 69.0 (22.0) U/L | Albumin ([2]; female, 5 mg/kg/day): 4.5 (0.5) g/dL | CK ([2]; female, 5 mg/kg/day): 301.0 (38.0) U/L | Calcium ([2]; female, 5 mg/kg/day): 10.0 (0.4) mg/dL | Chloride ([2]; female, 5 mg/kg/day): 107.0 (1.5) mmol/L | Cholesterol ([2]; female, 5 mg/kg/day): 104.0 (17.5) mg/dL | Creatinine ([2]; female, 5 mg/kg/day): 0.5 (0.1) mg/dL | GGT ([2]; female, 5 mg/kg/day): 92.0 (14.0) U/L | Globulin ([2]; female, 5 mg/kg/day): 2.7 (0.4) g/dL | Glucose ([2]; female, 5 mg/kg/day): 60.0 (7.5) mg/dL | Phos ([2]; female, 5 mg/kg/day): 5.7 (0.2) mg/dL | Potassium ([2]; female, 5 mg/kg/day): 4.9 (0.6) mmol/L | Sodium ([2]; female, 5 mg/kg/day): 146.0 (0.0) mmol/L | T-Bil ([2]; female, 5 mg/kg/day): 0.2 (0.0) mg/dL | TP ([2]; female, 5 mg/kg/day): 7.6 (0.7) g/dL | Triglycerides ([2]; female, 5 mg/kg/day): 49.0 (8.5) mg/dL | Urea N ([2]; female, 5 mg/kg/day): 15.0 (4.0) mg/dL | A/G ([2]; female, 10 mg/kg/day): 1.6 (0.2) | ALP ([2]; female, 10 mg/kg/day): 915.0 (64.0) U/L | ALT ([2]; female, 10 mg/kg/day): 126.0 (87.5) U/L | AST ([2]; female, 10 mg/kg/day): 104.0 (16.0) U/L | Albumin ([2]; female, 10 mg/kg/day): 4.3 (0.1) g/dL | CK ([2]; female, 10 mg/kg/day): 1,102.0 (1,584.0) U/L | Calcium ([2]; female, 10 mg/kg/day): 10.0 (0.1) mg/dL | Chloride ([2]; female, 10 mg/kg/day): 109.0 (2.0) mmol/L | Cholesterol ([2]; female, 10 mg/kg/day): 91.0 (10.5) mg/dL | Creatinine ([2]; female, 10 mg/kg/day): 0.6 (0.1) mg/dL | GGT ([2]; female, 10 mg/kg/day): 88.0 (7.0) U/L | Globulin ([2]; female, 10 mg/kg/day): 2.7 (0.4) g/dL | Glucose ([2]; female, 10 mg/kg/day): 59.0 (6.5) mg/dL | Phos ([2]; female, 10 mg/kg/day): 5.3 (0.6) mg/dL | Potassium ([2]; female, 10 mg/kg/day): 5.1 (0.9) mmol/L | Sodium ([2]; female, 10 mg/kg/day): 146.0 (3.0) mmol/L | T-Bil ([2]; female, 10 mg/kg/day): 0.2 (0.1) mg/dL | TP ([2]; female, 10 mg/kg/day): 7.0 (0.3) g/dL | Triglycerides ([2]; female, 10 mg/kg/day): 49.0 (1.5) mg/dL | Urea N ([2]; female, 10 mg/kg/day): 16.0 (4.5) mg/dL | A/G ([2]; female, 15 mg/kg/day): 1.5 (0.0) | ALP ([2]; female, 15 mg/kg/day): 943.0 (411.0) U/L | ALT ([2]; female, 15 mg/kg/day): 92.0 (36.0) U/L | AST ([2]; female, 15 mg/kg/day): 95.0 (45.0) U/L | Albumin ([2]; female, 15 mg/kg/day): 4.3 (0.6) g/dL | CK ([2]; female, 15 mg/kg/day): 891.0 (603.0) U/L | Calcium ([2]; female, 15 mg/kg/day): 10.2 (0.4) mg/dL | Chloride ([2]; female, 15 mg/kg/day): 111.0 (1.0) mmol/L | Cholesterol ([2]; female, 15 mg/kg/day): 94.0 (13.0) mg/dL | Creatinine ([2]; female, 15 mg/kg/day): 0.7 (0.1) mg/dL | GGT ([2]; female, 15 mg/kg/day): 99.0 (37.0) U/L | Globulin ([2]; female, 15 mg/kg/day): 2.8 (0.1) g/dL | Glucose ([2]; female, 15 mg/kg/day): 78.0 (18.0)^c mg/dL | Phos ([2]; female, 15 mg/kg/day): 5.3 (0.3)^c mg/dL | Potassium ([2]; female, 15 mg/kg/day): 6.0 (1.0) mmol/L | Sodium ([2]; female, 15 mg/kg/day): 146.0 (4.0) mmol/L | T-Bil ([2]; female, 15 mg/kg/day): 0.2 (0.2) mg/dL | TP ([2]; female, 15 mg/kg/day): 7.1 (0.8) g/dL | Triglycerides ([2]; female, 15 mg/kg/day): 56.0 (11.0) mg/dL | Urea N ([2]; female, 15 mg/kg/day): 18.0 (1.0) mg/dL | A/G ([2]; male, 5 mg/kg/day): 1.8 (0.1) | ALP ([2]; male, 5 mg/kg/day): 802.0 (253.0) U/L | ALT ([2]; male, 5 mg/kg/day): 172.0 (125.0) U/L | AST ([2]; male, 5 mg/kg/day): 122.0 (190.0) U/L | Albumin ([2]; male, 5 mg/kg/day): 4.8 (0.2) g/dL | CK ([2]; male, 5 mg/kg/day): 888.0 (13,478.0) U/L | Calcium ([2]; male, 5 mg/kg/day): 9.8 (0.5) mg/dL | Chloride ([2]; male, 5 mg/kg/day): 110.0 (2.0) mmol/L | Cholesterol ([2]; male, 5 mg/kg/day): 110.0 (15.5) mg/dL | Creatinine ([2]; male, 5 mg/kg/day): 0.8 (0.2) mg/dL | GGT ([2]; male, 5 mg/kg/day): 137.0 (31.5) U/L | Globulin ([2]; male, 5 mg/kg/day): 2.7 (0.1) g/dL | Glucose ([2]; male, 5 mg/kg/day): 111.0 (26.5) mg/dL | Phos ([2]; male, 5 mg/kg/day): 5.5 (1.7) mg/dL | Potassium ([2]; male, 5 mg/kg/day): 6.0 (1.4) mmol/L | Sodium ([2]; male, 5 mg/kg/day): 147.0 (4.0) mmol/L | T-Bil ([2]; male, 5 mg/kg/day): 0.3 (0.1) mg/dL | TP ([2]; male, 5 mg/kg/day): 7.5 (0.2) g/dL | Triglycerides ([2]; male, 5 mg/kg/day): 46.0 (18.5) mg/dL | Urea N ([2]; male, 5 mg/kg/day): 15.0 (3.5) mg/dL | A/G ([2]; male, 10 mg/kg/day): 1.7 (0.2) | ALP ([2]; male, 10 mg/kg/day): 753.0 (3.5) U/L | ALT ([2]; male, 10 mg/kg/day): 105.0 (26.5) U/L | AST ([2]; male, 10 mg/kg/day): 105.0 (43.5) U/L | Albumin ([2]; male, 10 mg/kg/day): 4.7 (0.2) g/dL | CK ([2]; male, 10 mg/kg/day): 515.0 (2,756.5) U/L | Calcium ([2]; male, 10 mg/kg/day): 10.5 (0.4) mg/dL | Chloride ([2]; male, 10 mg/kg/day): 110.0 (1.5) mmol/L | Cholesterol ([2]; male, 10 mg/kg/day): 99.0 (16.5) mg/dL | Creatinine ([2]; male, 10 mg/kg/day): 0.6 (0.1) mg/dL | GGT ([2]; male, 10 mg/kg/day): 119.0 (32.5) U/L | Globulin ([2]; male, 10 mg/kg/day): 2.9 (0.4) g/dL | Glucose ([2]; male, 10 mg/kg/day): 71.0 (23.0) mg/dL | Phos ([2]; male, 10 mg/kg/day): 5.4 (0.8) mg/dL | Potassium ([2]; male, 10 mg/kg/day): 5.9 (0.9) mmol/L | Sodium ([2]; male, 10 mg/kg/day): 150.0 (3.0) mmol/L | T-Bil ([2]; male, 10 mg/kg/day): 0.3 (0.0) mg/dL | TP ([2]; male, 10 mg/kg/day): 7.5 (0.5) g/dL | Triglycerides ([2]; male, 10 mg/kg/day): 32.0 (6.0) mg/dL | Urea N ([2]; male, 10 mg/kg/day): 20.0 (3.5) mg/dL | A/G ([2]; male, 15 mg/kg/day): 1.6 (0.2) | ALP ([2]; male, 15 mg/kg/day): 957.0 (638.0) U/L | ALT ([2]; male, 15 mg/kg/day): 88.0 (17.0) U/L | AST ([2]; male, 15 mg/kg/day): 103.0 (40.0) U/L | Albumin ([2]; male, 15 mg/kg/day): 4.4 (0.2) g/dL | CK ([2]; male, 15 mg/kg/day): 518.0 (1,392.0) U/L | Calcium ([2]; male, 15 mg/kg/day): 10.1 (0.3) mg/dL | Chloride ([2]; male, 15 mg/kg/day): 112.0 (1.0) mmol/L | Cholesterol ([2]; male, 15 mg/kg/day): 105.0 (50.0) mg/dL | Creatinine ([2]; male, 15 mg/kg/day): 0.6 (0.1) mg/dL | GGT ([2]; male, 15 mg/kg/day): 101.0 (6.0) U/L | Globulin ([2]; male, 15 mg/kg/day): 2.9 (0.5) g/dL | Glucose ([2]; male, 15 mg/kg/day): 67.0 (5.0) mg/dL | Phos ([2]; male, 15 mg/kg/day): 5.2 (0.6) mg/dL | Potassium ([2]; male, 15 mg/kg/day): 5.8 (0.6) mmol/L | Sodium ([2]; male, 15 mg/kg/day): 149.0 (2.0) mmol/L | T-Bil ([2]; male, 15 mg/kg/day): 0.2 (0.2) mg/dL | TP ([2]; male, 15 mg/kg/day): 7.5 (0.8) g/dL | Triglycerides ([2]; male, 15 mg/kg/day): 78.0 (52.0) mg/dL | Urea N ([2]; male, 15 mg/kg/day): 15.0 (2.0) mg/dL
